EBI2 antag – EBI2 (human) antagonism. P32249. EBI2 beta-arrestin recruitment, luminescence, 7a,25-OHC stimulated. inhibition, % at 5 µM. 0.81% of 360,000 active; in the data active = inhibition above about 38%;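 note: enzyme fragment complementation signal reports receptor beta-arrestin coupling in cells; 0% = agonist plus DMSO wells and 100% = wells without agonist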
APJ ag – activates the human apelin receptor APJ; P35414; CHO-K1 APJ PathHunter beta-arrestin, luminescence; 0% DMSO wells, 100% apelin; activation, % at 20 µM; 0.11% of 330,000 active;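 active = activation more than six SD over the plate average, tested at 20 µM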;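 note: 0% = DMSO alone and 100% = apelin-13 at 10 nM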
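assay system = CHO-K1 APJ beta-arrestin complementation cell line | input = cell density 1000 per well | dosing = compound 20 µM once, DMSO 1% | timing = compound 90 min 25 °C, reagent 1 h | measured by = luminescence from split beta-galactosidase complementation, Galacton Star/Emerald II substrate | read-out basis = APJ agonist activity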
H9c2 TAG inh – inhibitors of triacylglycerol accumulation | H9c2 cells, Nile Red lipid (TAG) fluorescence; cells loaded with 200 µM oleic acid | inhibition, % at 12.5 µM | 0.66% of 230,000 active;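 active = pattern-corrected inhibition of lipid staining of at least 50% with the nuclear-stain viability signal not falling by more than 50%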;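 note: 0% = DMSO wells and 100% = triacsin C control wells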
APJ antagonist – antagonists of human APJ apelin receptor | P35414 | CHO-K1 APJ beta-arrestin complementation, luminescence | inhibition, % at 20 µM | 0.32% of 330,000 active | AID 2521;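 active = inhibition above about 40% at 20 µM, limit read from the data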;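 note: cells challenged with 10 nM apelin-13 agonist together with compound; plate controls were apelin-13 plus DMSO wells for no effect and DMSO wells lacking apelin-13 for full effect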
CXCR6 inh – CXCR6 (human) receptor inhibition; O00574; 0.36% of 360,000 active; inhibition, % at 20 µM; CHO-K1 PathHunter CXCR6 beta-arrestin, luminescence; AID 602244; in the data active = inhibition above about 34%, passing the limit was not always enough;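 note: antagonist mode with CXCL16 agonist at 10 nM final; 0% = 10 nM CXCL16 with DMSO and 100% = unstimulated wells without agonist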
Target sequence (O00574 whole entry, looked up): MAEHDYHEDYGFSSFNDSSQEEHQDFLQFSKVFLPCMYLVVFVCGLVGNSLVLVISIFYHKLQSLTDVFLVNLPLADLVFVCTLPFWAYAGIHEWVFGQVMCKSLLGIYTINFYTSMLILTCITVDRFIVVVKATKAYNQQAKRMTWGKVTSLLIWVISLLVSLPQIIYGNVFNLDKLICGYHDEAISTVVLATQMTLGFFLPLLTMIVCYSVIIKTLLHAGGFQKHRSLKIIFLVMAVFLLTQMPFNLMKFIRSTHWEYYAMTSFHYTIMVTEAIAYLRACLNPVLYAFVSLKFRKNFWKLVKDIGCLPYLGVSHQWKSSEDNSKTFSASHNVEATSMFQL
CCR6 antag – blocks CCL20-driven beta-arrestin recruitment at human CCR6. P51684. CHO-K1 CCR6 PathHunter beta-arrestin, luminescence, CCL20-stimulated. inhibition, % at 20 µM. 0.49% of 340,000 active. AID 493098;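 active = compounds whose inhibition of the agonist-driven luminescence signal at 20 µM reaches about 50%, limit read from the data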;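 note: cells stimulated with CCL20 at 14 nM final; plate controls were DMSO with CCL20 for no effect and DMSO without agonist for full effect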
Target sequence (P51684 whole entry, looked up): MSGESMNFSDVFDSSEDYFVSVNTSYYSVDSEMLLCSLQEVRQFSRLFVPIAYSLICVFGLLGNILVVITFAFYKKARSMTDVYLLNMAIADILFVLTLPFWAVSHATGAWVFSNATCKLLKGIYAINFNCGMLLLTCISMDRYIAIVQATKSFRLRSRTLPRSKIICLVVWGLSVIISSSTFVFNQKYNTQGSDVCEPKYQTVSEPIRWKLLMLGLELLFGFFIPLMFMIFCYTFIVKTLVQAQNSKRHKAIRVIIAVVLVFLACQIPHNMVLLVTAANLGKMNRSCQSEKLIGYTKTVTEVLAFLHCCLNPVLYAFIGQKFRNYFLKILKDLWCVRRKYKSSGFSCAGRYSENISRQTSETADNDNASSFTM
EBI2 conf – confirmation of human EBI2 receptor antagonists; shares compounds with EBI2 antag; EBI2 beta-arrestin luminescence, 7a,25-OHC antagonism; inhibition, % at 5 µM; 29% of 2,400 active;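 active = inhibition of at least 50%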
EBI2 agonist – activates EBI2, counter-screen for EBI2 antagonists; activation, % at 5 µM; AID 652000; shares compounds with EBI2 antag; 2,400 tested, under 10 active; EBI2-expressing cells, agonist mode, luminescence, 60 min; 0% vehicle, 100% 7α,25-dihydroxycholesterol control;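 active = activation of at least 50%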
bGal counter – inhibits E. coli beta-galactosidase, counter-screen for EBI2 antagonists; purified beta-galactosidase, luminescent Galacton Star, 15 min; inhibition, % at 5 µM; 1% of 2,400 active; AID 652176; shares compounds with EBI2 antag;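 active = replicate-average signal at least 3 plate SD below neutral wells, shown as high inhibition, flagging enzyme-inhibiting false positives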;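 note: 0% = DMSO wells with enzyme and 100% = wells lacking enzyme; higher means stronger loss of beta-gal luminescence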
An asterisk follows results filed as active; . = no result given; ! = a repeat was not active. The list is not random: actives were taken first. Their share in the collection is about 1.9%.

SMILES	EBI2 antag	APJ ag	H9c2 TAG inh	APJ antagonist	CXCR6 inh	CCR6 antag	EBI2 conf	EBI2 agonist	bGal counter
CC(C)CN1CCC(C(=O)NC(c2ccc(F)cc2)c2ccc3ccccc3n2)CC1 (centres undefined)	-0.2	.	10.3	.	12.2	.	.	.	.
Cc1cc(Cl)c2oc(C(=O)N3CCN(c4cnccn4)CC3)c(C)c2c1	53.6*	.	-4.8	.	1.3	.	32.8	-1.1	-8.1
Cc1ccc(C(C)C)c(OCCNC(=O)c2cncc(Br)c2)c1	49.6*	-2.8	.	-28.6	-7.9	15.5	27.2	-2.0	-4.0
Cn1c(C(=O)N2CCN(c3ccccc3)CC2)cc2cc(Cl)ccc21	44.2*	0.4	-8.5	-17.6	5.6	1.0	38.0	0.3	-4.3
COc1ccc(C2CCCN2C(=O)Nc2ccc(Cl)cc2)cc1OC (centres undefined)	59.0*	-2.0	1.7	0.4	-6.4	11.2	48.5	0.7	6.2
COc1ccc(/C=C/C(=O)c2ccc3c4c(cccc24)CC3)cc1	56.5*	-0.4	.	-6.0	3.4	2.1	35.9	1.6	4.5
CCOc1ccccc1NC(=O)C(c1ccccc1)N1CCN(C(=O)c2ccco2)CC1 (centres undefined)	3.6	-2.2	-26.4	15.7	14.3	6.2	.	.	.
COc1ccc(/C=N/NC(N)=S)cc1OC(=O)c1cccc2ccccc12	56.1*	11.0	17.7	0.6	8.9	9.4	5.4	1.7	3.1
O=C(NCC(c1ccco1)N1CCCC1)c1cn(-c2ccccc2)nc1-c1ccc(F)cc1 (centres undefined)	-10.4	-2.9	5.2	-1.2	13.6	23.4	.	.	.
CN(C)c1ccc(NC(=O)CN2CCN(S(=O)(=O)c3cc(Cl)ccc3Cl)CC2)cc1	64.0*	-3.4	9.4	9.5	5.4	-3.2	40.7	-1.2	-11.6
C[C@@H](NC(=O)c1nc[nH]c1C(=O)N[C@H](C)c1ccccc1)c1ccccc1	8.8	-2.9	-0.5	5.5	9.8	12.6	.	.	.
Cc1sc2nc(C3CC3)nc(N3CCN(C(=O)c4ccc(Cl)cc4)CC3)c2c1C	75.8*	-0.3	.	4.1	16.9	6.4	44.3	1.4	8.4
O=C(/C=C/c1ccc(F)cc1)N1CCN(Cc2ccccc2)CC1	92.7*	0.3	4.4	-6.7	-10.6	0.9	79.5*	1.7	0.1
Cc1cccc(N2CCN(C(=O)Cc3ccccc3[N+](=O)[O-])CC2)c1C	0.1	-0.8	.	8.0	-2.0	4.4	.	.	.
C=CCn1c(SCc2ccc(C(=O)Nc3ccccc3)cc2)nnc1-c1ccccc1	49.3*	-5.5	.	-30.1	4.9	1.3	15.0	0.7	9.7
CCOC(=O)C1CCCN1C(=O)c1ccc(OC)c(Br)c1 (centres undefined)	-7.3	-2.5	-13.1	-31.4	-4.6	-2.7	.	.	.
CCCC(=O)n1nc(-c2ccccc2)nc1SC	42.7*	-7.7	-4.3	-0.5	-7.8	-8.4	24.2	1.2	7.2
O=C(COC(=O)C1CCC(=O)N1)Nc1cccc([N+](=O)[O-])c1 (centres undefined)	3.5	-3.5	-14.8	6.9	2.5	16.3	.	.	.
Cn1c(O)c(C2=c3ccccc3=NC2=O)[nH]c1=S	-8.0	-4.2	10.1	8.1	33.1	.	.	.	.
CCCC(C)NC(=O)COc1ccc(Sc2ccc(OCC(=O)NC(C)CCC)cc2)cc1 (centres undefined)	43.3*	3.1	.	-6.5	4.1	21.4	26.9	1.7	-2.3
CC(NC(=O)c1ccccc1)C(=O)OCC(=O)c1c(N)n(C)c(=O)n(C)c1=O (centres undefined)	3.3	-1.9	3.9	14.5	0.3	0.0	.	.	.
CCC(=O)N1CCN(c2ccc(NC(=O)COc3ccccc3Cl)cc2)CC1	5.0	-0.9	.	13.6	6.3	8.3	.	.	.
CCN(C[C@H]1N[C@@](C)(C(=O)OC)[C@H]2C(=O)N(Cc3ccccc3)C(=O)[C@@H]12)C(=O)c1ccc(C)cc1	-2.9	-4.3	-2.8	4.2	-3.0	2.5	.	.	.
COc1ccc2cc(-c3[nH]ncc3CN3CCCC3c3nonc3C)ccc2c1 (centres undefined)	45.9*	-0.4	12.7	-26.3	-3.0	-2.3	27.8	0.3	5.6
O=C(Nc1ccc(F)cc1)C1CCCN1S(=O)(=O)c1ccc(Br)cc1 (centres undefined)	0.1	-3.4	-9.8	5.7	-5.0	8.7	.	.	.
SMILES	EBI2 antag	APJ ag	H9c2 TAG inh	APJ antagonist	CXCR6 inh	CCR6 antag	EBI2 conf	EBI2 agonist	bGal counter
COc1ccccc1N1CCN(S(=O)(=O)CCNC(=O)/C=C/c2ccc3c(c2)OCO3)CC1	78.3*	.	-2.5	.	1.9	.	59.3*	0.5	8.0
O=C(COc1ccc(F)cc1Br)Nc1ccccc1N1CCOCC1	11.8	-4.2	-6.1	23.5	-12.4	13.3	.	.	.
O=C(CSC1=Nc2ccccc2C2=NC(c3ccccc3)C(=O)N12)NC1CCCCC1 (centres undefined)	8.6	-10.6	7.1	14.1	29.7	42.9	.	.	.
CC(=O)N1N=C(c2ccc(Br)cc2)CC1c1ccc(Br)cc1 (centres undefined)	7.6	.	-31.5	.	5.5	.	.	.	.
NS(=O)(=O)c1ccc(NNC(=O)c2ccccc2)cc1	-15.5	-0.1	41.9	-8.9	2.5	-8.2	.	.	.
CC1OC(C(C)(C)C)Cc2[nH][nH]c(=O)c21 (centres undefined)	-12.7	.	.	.	-3.0	.	.	.	.
CCOC(=O)C1CCN(C(=O)/C=C/c2ccccc2)CC1	64.6*	-5.1	3.8	-3.0	7.2	21.5	51.2*	-1.6	-8.7
CCCCn1c(NC(=O)c2ccccc2)c(C#N)c2nc3ccccc3nc21	14.0	.	.	.	10.2	19.8	.	.	.
COc1ccc(CCNC(=O)CSc2cn(Cc3cccc(C)c3)c3ccccc23)cc1OC	55.0*	-6.6	40.4	6.6	22.5	29.5	29.1	-1.2	-9.0
Cc1nc(CS(=O)(=O)c2ccc(Cl)cc2)cc(Sc2ccc(Cl)cc2)n1	73.2*	-5.3	-3.4	0.0	-1.2	0.5	62.4*	-0.2	11.2
Cc1ccc(NNC(=S)Nc2ccc(C(C)C)cc2)c(C)c1	70.1*	-5.0	.	29.8	18.6	42.3	62.4*	-1.2	-7.6
COC(=O)N/N=C/c1cc(N=Nc2ccccc2)ccc1O	-11.0	0.9	11.2	-16.6	28.7	39.2	.	.	.
COc1cc2cc(C(c3nnnn3C3CCCC3)N(C)C3CCCCC3)c(=O)[nH]c2cc1OC (centres undefined)	58.3*	-1.6	.	-2.2	7.6	-7.3	53.9*	2.4	2.9
C/C(=N\Nc1cc(-c2ccccc2)nc(-c2ccc(Br)cc2)n1)c1cccc(N)c1	29.4	1.0	.	6.6	1.4	-11.3	.	.	.
